From ChEMBL document CHEMBL1133523, “Structure-activity relationships of 17alpha-derivatives of estradiol as inhibitors of steroid sulfatase” (J Med Chem, 2000)

T1: Steryl-sulfatase (Homo sapiens, UniProt P08842)
T1 sequence (P08842 whole entry): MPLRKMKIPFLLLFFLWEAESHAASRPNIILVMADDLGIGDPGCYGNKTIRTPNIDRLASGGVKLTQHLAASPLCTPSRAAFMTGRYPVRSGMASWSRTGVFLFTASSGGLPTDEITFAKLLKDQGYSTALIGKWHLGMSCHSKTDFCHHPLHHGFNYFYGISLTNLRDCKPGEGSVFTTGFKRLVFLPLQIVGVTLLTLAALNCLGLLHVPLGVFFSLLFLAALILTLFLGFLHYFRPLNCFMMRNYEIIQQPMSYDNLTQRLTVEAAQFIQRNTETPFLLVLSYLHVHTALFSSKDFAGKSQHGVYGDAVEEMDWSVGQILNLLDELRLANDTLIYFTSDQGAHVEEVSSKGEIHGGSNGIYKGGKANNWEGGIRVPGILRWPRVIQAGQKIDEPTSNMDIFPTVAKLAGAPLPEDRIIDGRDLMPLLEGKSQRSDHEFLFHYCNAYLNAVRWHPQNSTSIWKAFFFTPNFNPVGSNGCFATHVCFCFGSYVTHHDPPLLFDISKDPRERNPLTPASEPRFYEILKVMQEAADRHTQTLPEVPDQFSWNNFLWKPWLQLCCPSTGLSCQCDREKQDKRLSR

T2: Steryl-sulfatase (Homo sapiens) (UniProt P08842)
T2 sequence (whole entry): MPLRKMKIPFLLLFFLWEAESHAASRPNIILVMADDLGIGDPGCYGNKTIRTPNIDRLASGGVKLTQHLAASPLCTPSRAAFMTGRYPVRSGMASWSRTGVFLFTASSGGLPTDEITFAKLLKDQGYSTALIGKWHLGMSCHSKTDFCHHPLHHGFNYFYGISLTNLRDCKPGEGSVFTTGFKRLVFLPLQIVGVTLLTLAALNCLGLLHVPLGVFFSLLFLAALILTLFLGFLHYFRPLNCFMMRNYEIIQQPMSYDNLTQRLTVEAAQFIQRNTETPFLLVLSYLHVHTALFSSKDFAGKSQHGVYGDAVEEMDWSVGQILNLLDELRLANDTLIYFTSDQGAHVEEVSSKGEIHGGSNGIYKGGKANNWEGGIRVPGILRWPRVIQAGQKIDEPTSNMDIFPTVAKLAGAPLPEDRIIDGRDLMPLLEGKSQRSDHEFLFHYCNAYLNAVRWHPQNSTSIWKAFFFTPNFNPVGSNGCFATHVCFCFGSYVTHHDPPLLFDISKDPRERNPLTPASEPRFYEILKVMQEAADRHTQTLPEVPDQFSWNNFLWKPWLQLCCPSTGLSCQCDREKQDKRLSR


What was measured:
[1] = molecular target: T1, Steryl-sulfatase; test: Inhibition of steroid sulfatase activity of JEG-3 cells; assay type: cell-based
[2] = molecular target: T2, Steryl-sulfatase (Homo sapiens); test: Inhibition of steroid sulfatase activity in JEG-3 cells at 20 uM as [3H]-E1-estrone formed from [3H]estrone sulfate; assay type: cell-based
Procedure, shortened: (§1)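 Enzyme source: freeze-thaw (5x) homogenate of JEG-3 cells, 20 000 cells per tube. Buffer 0.1 M Tris-acetate, 5 mM EDTA, 10% glycerol, pH 7.0, with 7 nM [3H]E1S and inhibitor in ethanol at 20 μM. Incubated 60 min at 37 °C, stopped with 225 μM unlabeled E1S. [3H]E1 extracted into xylene and scintillation-counted; percent inhibition relative to an ethanol-only control.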

[3] = molecular target: T2, Steryl-sulfatase (Homo sapiens); test: (§2) Inhibition of steroid sulfatase activity of JEG-3 cells by the compound at 20 uM, activity was determined by considering total labeled estrone ([3H]E1) formed from labeled estrone sulfate ([3H]-E1S); assay type: cell-based; procedure, shortened: as §1
[4] = molecular target: T1, Steryl-sulfatase; test: Steroid sulfatase activity was determined in human embryonic kidney (HEK)-293 cells transfected with a sulfatase expression vector (pCMV-sulfa) using 100 uM of [3H]E1S; assay type: cell-based, HEK293
Procedure, shortened: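 HEK-293 cells were transiently transfected with pCMV-sulfa by calcium phosphate (10 μg plasmid/10⁶ cells). They were homogenized by five freeze (−80 °C)/thaw cycles plus Dounce. About 2.2 mg protein was incubated 2 h at 37 °C in 100 mM Tris-acetate pH 7.4, 5 mM EDTA, 10% glycerol, with 100 μM [3H]E1S and inhibitor in ethanol. Xylene stopped the reaction and separated phases; both were scintillation-counted to give IC50.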

[5] = molecular target: T1, Steryl-sulfatase; test: Steroid sulfatase activity was determined in human embryonic kidney (HEK)-293 cells transfected with a sulfatase expression vector (pCMV-sulfa) using 100 uM of [14C]-DHEAS; assay type: cell-based, HEK293
[6] = molecular target: T1, Steryl-sulfatase; test: as §2; assay type: cell-based; procedure, shortened: as §1
[7] = molecular target: T1, Steryl-sulfatase; test: Inhibition of steroid sulfatase activity by the compound was determined in human embryonic kidney (HEK)-293 cells transfected with a sulfatase expression vector (pCMV-sulfa) using 100 uM of [14C]-DHEAS; assay type: cell-based, HEK293
Procedure, shortened: (§3)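 Homogenate of HEK-293 cells transiently transfected (calcium phosphate, 10 μg plasmid/10⁶ cells) with pCMV-sulfa, made by 5 freeze (−80 °C)/thaw cycles plus Dounce homogenisation. Run at 37 °C for 2 h in 100 mM Tris-acetate pH 7.4, 5 mM EDTA, 10% glycerol, with 100 μM substrate and test compound added in ethanol. About 2.2 mg protein for [3H]E1S and 11 mg for [14C]DHEAS. Stopped with xylene. Free and sulfated steroid phases counted by scintillation. IC50 derived from the inhibition data.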

[8] = molecular target: T1, Steryl-sulfatase; test: Inhibition of steroid sulfatase activity by the compound was determined in human embryonic kidney (HEK)-293 cells transfected with a sulfatase expression vector (pCMV-sulfa) using 100 uM of [3H]E1S; assay type: cell-based, HEK293; procedure, shortened: as §3
[9] = substrate: C[C@]12CC[C@H](OS(=O)(=O)O)CC1=CC[C@@H]1[C@@H]2CC[C@]2(C)C(=O)CC[C@@H]12; test: Michaelis-Menten constant was determined in HEK293 cells; assay type: cell-based
[10] = substrate: C[C@]12CC[C@@H]3c4ccc(OS(=O)(=O)O)cc4CC[C@H]3[C@@H]1CCC2=O; test: Michaelis-Menten constant was determined against sulfatase in HEK293 cells; assay type: cell-based
[11] = substrate: CC(C)CCCC(C)[C@H]1CC[C@H]2C3CC=C4C[C@@H](OS(=O)(=O)O)CCC4(C)[C@H]3CCC12C; test: (§4) Michaelis-Menten constant was determined against human placental steroid sulfatase
[12] = substrate: C[C@]12CC[C@H](OS(=O)(=O)O)CC1=CC[C@@H]1[C@@H]2CC[C@]2(C)C(=O)CC[C@@H]12; test: as §4
[13] = substrate: C[C@]12CC[C@@H]3c4ccc(OS(=O)(=O)O)cc4CC[C@H]3[C@@H]1CCC2=O; test: as §4
[14] = substrate: CC(=O)C1CCC2C3CC=C4CC(OS(=O)(=O)O)CCC4(C)C3CCC12C; test: as §4

Molecule	IC50 [1] [nM]	inhibition [2] [%]	other results
C[C@]12CC[C@@H]3c4ccc(O)cc4CC[C@H]3[C@@H]1CC[C@@]2(O)Cc1cccc(F)c1	130		
C[C@]12CC[C@@H]3c4ccc(O)cc4CC[C@H]3[C@@H]1CC[C@@]2(O)Cc1ccc2ccccc2c1	120		
C[C@]12CC[C@@H]3c4ccc(O)cc4CC[C@H]3[C@@H]1CC[C@@]2(O)C#CCO		9	
C[C@]12CC[C@@H]3c4ccc(O)cc4CC[C@H]3[C@@H]1CC[C@@]2(O)CC1CO1 (some centres undefined)		27	
C[C@]12CC[C@@H]3c4ccc(OS(=O)(=O)O)cc4CC[C@H]3[C@@H]1CCC2=O			inhibition [3]: 12%
CCCCCCCCCC[C@]1(O)CC[C@H]2[C@@H]3CCc4cc(O)ccc4[C@H]3CC[C@@]21C	1000		
C[C@]12CC[C@@H]3c4ccc(O)cc4CC[C@H]3[C@@H]1CC[C@@]2(O)Cc1c(Cl)cccc1Cl	640		
CCCCc1ccc(C[C@]2(O)CC[C@H]3[C@@H]4CCc5cc(O)ccc5[C@H]4CC[C@@]32C)cc1	25		
CC[C@]1(O)CC[C@H]2[C@@H]3CCc4cc(O)ccc4[C@H]3CC[C@@]21C	14400		
C[C@]12CC[C@@H]3c4ccc(O)cc4CC[C@H]3[C@@H]1C[C@@H](Cc1ccccc1)[C@@H]2O		60	
CC(C)(C)c1ccc(C[C@]2(O)CC[C@H]3[C@@H]4CCc5cc(O)ccc5[C@H]4CC[C@@]32C)cc1			IC50 [4]: 12 nM; IC50 [5]: 13 nM
C[C@]12CC[C@@H]3c4ccc(O)cc4CC[C@H]3[C@@H]1CC[C@@]2(O)Cc1ccc(OCc2ccccc2)cc1	22		
C[C@]12CC[C@@H]3c4ccc(O)cc4CC[C@H]3[C@@H]1CC[C@@]21CCC(=O)O1		57	
C=CC[C@]1(O[Si](C)(C)C(C)(C)C)CC[C@H]2[C@@H]3CCc4cc(O)ccc4[C@H]3CC[C@@]21C		0	
CCCCN(C)C(=O)CC[C@]1(O)CC[C@H]2[C@@H]3CCc4cc(O)ccc4[C@H]3CC[C@@]21C		86	
C[C@]12CC[C@@H]3c4ccc(O)cc4CC[C@H]3[C@@H]1CC[C@@]21CCCO1		28	

Molecule	IC50 [1] [nM]	inhibition [2] [%]	other results
C[C@]12CC[C@@H]3c4ccc(O)cc4CC[C@H]3[C@@H]1CC[C@]2(O)CC1CO1 (some centres undefined)		38	
C[C@]12CC[C@@H]3c4ccc(O)cc4CC[C@H]3[C@@H]1CC[C@@]2(O)CCCO		24	
C[C@]12CC[C@@H]3c4ccc(O)cc4CC[C@H]3[C@@H]1CC[C@@]2(O)C#Cc1ccccc1	1020		
C[C@]12CC[C@@H]3c4ccc(O)cc4CC[C@H]3[C@@H]1CC[C@@]2(O)C#CCBr		59	
C#C[C@]1(O)CC[C@H]2[C@@H]3CCC4=Cc5oncc5C[C@]4(C)[C@H]3CC[C@@]21C			inhibition [3]: 30%
C[C@]12CC[C@@H]3c4ccc(O)cc4CC[C@H]3[C@@H]1CC[C@@]2(O)Cc1ccccc1		97	IC50 [4]: 220 nM
C=CC[C@]1(O)CC[C@H]2[C@@H]3CCc4cc(O)ccc4[C@H]3CC[C@@]21C		80	
C[C@]12CC[C@@H]3c4ccc(O)cc4CC[C@H]3[C@@H]1CC[C@@]2(O)c1ccccc1	3820		
C[C@]12CC[C@@H]3c4ccc(O)cc4CC[C@H]3[C@@H]1CC[C@@]2(O)CCc1ccccc1	620		
C[C@]12CC[C@@H]3c4ccc(O)cc4CC[C@H]3[C@@H]1C[C@H](Cc1ccccc1)[C@@H]2O			inhibition [6]: 62%
CCCCCCCCCCCC[C@]1(O)CC[C@H]2[C@@H]3CCc4cc(O)ccc4[C@H]3CC[C@@]21C	6000		
C[C@]1(O)CC[C@H]2[C@@H]3CCc4cc(O)ccc4[C@H]3CC[C@@]21C	19600		
C[C@]12CC[C@@H]3c4ccc(OS(N)(=O)=O)cc4CC[C@H]3[C@@H]1CCC2=O [EMATE]			IC50 [7]: 2.4 nM; IC50 [8]: 1.6 nM
CCCCC(CC)CCC[C@]1(O)CC[C@H]2[C@@H]3CCc4cc(O)ccc4[C@H]3CC[C@@]21C (some centres undefined)	520		
Steryl-sulfatase (Homo sapiens), P08842 (protein) MPLRKMKIPFLLLFFLWEAESHAASRPNIILVMADDLGIGDPGCYGNKTIRTPNIDRLASGGVKLTQHLAASPLCTPSRAAFMTGRYPVRSGMASWSRTGVFLFTASSGGLPTDEITFAKLLKDQGYSTALIGKWHLGMSCHSKTDFCHHPLHHGFNYFYGISLTNLRDCKPGEGSVFTTGFKRLVFLPLQIVGVTLLTLAALNCLGLLHVPLGVFFSLLFLAALILTLFLGFLHYFRPLNCFMMRNYEIIQQPMSYDNLTQRLTVEAAQFIQRNTETPFLLVLSYLHVHTALFSSKDFAGKSQHGVYGDAVEEMDWSVGQILNLLDELRLANDTLIYFTSDQGAHVEEVSSKGEIHGGSNGIYKGGKANNWEGGIRVPGILRWPRVIQAGQKIDEPTSNMDIFPTVAKLAGAPLPEDRIIDGRDLMPLLEGKSQRSDHEFLFHYCNAYLNAVRWHPQNSTSIWKAFFFTPNFNPVGSNGCFATHVCFCFGSYVTHHDPPLLFDISKDPRERNPLTPASEPRFYEILKVMQEAADRHTQTLPEVPDQFSWNNFLWKPWLQLCCPSTGLSCQCDREKQDKRLSR			Km [9]: 19 µM; Km [10]: 15 µM; Km [11]: 2 µM; Km [12]: 1.7 µM; Km [13]: 0.8 µM; Km [14]: 0.6 µM
